In brackets after ≈: the same amount, converted by molar mass.
Key:
Type in all cases: functional
Pseudomonas aeruginosa [1] = assay: Antibacterial activity against Pseudomonas aeruginosa 14-16 after 18 to 24 hrs by two-fold serial dilution method
Outline: (§1)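 Twofold serial dilution in agar media against Gram-positive and Gram-negative strains. Plates incubated at 35 °C for 18–24 h. MIC read as the lowest compound concentration giving complete inhibition of bacterial growth.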

[2] = tested on: Staphylococcus epidermidis; assay: Antibacterial activity against methicillin-resistant Staphylococcus epidermidis 14-22 after 18 to 24 hrs by two-fold serial dilution method
Outline: (§2)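 Agar media, standard twofold serial dilution. MIC is the lowest concentration giving complete inhibition of bacterial growth after incubation at 35 °C for 18–24 h. Ciprofloxacin and levofloxacin were run as comparators.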

Klebsiella pneumoniae [3] = assay: Antibacterial activity against extended-spectrum beta-lactamase producing Klebsiella pneumoniae 14-17 after 18 to 24 hrs by two-fold serial dilution method; outline: as §1
Staphylococcus aureus [4] = assay: Antibacterial activity against methicillin-resistant Staphylococcus aureus 14-4 after 18 to 24 hrs by two-fold serial dilution method; outline: as §2
Enterococcus faecalis [5] = assay: Antibacterial activity against Enterococcus faecalis 14-1 after 18 to 24 hrs by two-fold serial dilution method; outline: as §1
Klebsiella pneumoniae [6] = assay: Antibacterial activity against extended-spectrum beta-lactamase producing Klebsiella pneumoniae 14-19 after 18 to 24 hrs by two-fold serial dilution method; outline: as §1
Staphylococcus aureus [7] = assay: Antibacterial activity against methicillin-resistant Staphylococcus aureus 14-5 after 18 to 24 hrs by two-fold serial dilution method; outline: as §2
Enterococcus faecium [8] = assay: Antibacterial activity against Enterococcus faecium 14-6 after 18 to 24 hrs by two-fold serial dilution method; outline: as §1
Enterococcus faecalis [9] = assay: Antibacterial activity against Enterococcus faecalis 14-2 after 18 to 24 hrs by two-fold serial dilution method; outline: as §1
Escherichia coli [10] = assay: Antibacterial activity against extended-spectrum beta-lactamase producing Escherichia coli 14-1 after 18 to 24 hrs by two-fold serial dilution method; outline: as §1
Enterococcus faecium [11] = assay: Antibacterial activity against Enterococcus faecium 14-2 after 18 to 24 hrs by two-fold serial dilution method; outline: as §1
[12] = tested on: Staphylococcus epidermidis; assay: Antibacterial activity against methicillin-resistant Staphylococcus epidermidis 14-37 after 18 to 24 hrs by two-fold serial dilution method; outline: as §2
[13] = tested on: Staphylococcus epidermidis; assay: Antibacterial activity against methicillin-resistant Staphylococcus epidermidis 14-21 after 18 to 24 hrs by two-fold serial dilution method; outline: as §2
Staphylococcus aureus [14] = assay: Antibacterial activity against methicillin-sensitive Staphylococcus aureus 14-1 after 18 to 24 hrs by two-fold serial dilution method; outline: as §1
[15] = tested on: Staphylococcus epidermidis; assay: Antibacterial activity against methicillin-resistant Staphylococcus epidermidis 14-39 after 18 to 24 hrs by two-fold serial dilution method; outline: as §2
Escherichia coli [16] = assay: Antibacterial activity against extended-spectrum beta-lactamase producing Escherichia coli 14-2 after 18 to 24 hrs by two-fold serial dilution method; outline: as §1
Staphylococcus aureus [17] = assay: Antibacterial activity against methicillin-sensitive Staphylococcus aureus 14-4 after 18 to 24 hrs by two-fold serial dilution method; outline: as §1
Streptococcus pneumoniae = assay: Antibacterial activity against methicillin-resistant Streptococcus pneumoniae ATCC 19615 after 18 to 24 hrs by two-fold serial dilution method; outline: as §2
Klebsiella pneumoniae [18] = assay: Antibacterial activity against Klebsiella pneumoniae 14-1 after 18 to 24 hrs by two-fold serial dilution method; outline: as §1
Pseudomonas aeruginosa [19] = assay: Antibacterial activity against Pseudomonas aeruginosa 14-15 after 18 to 24 hrs by two-fold serial dilution method; outline: as §1
Enterococcus faecium [20] = assay: Antibacterial activity against Enterococcus faecium 14-5 after 18 to 24 hrs by two-fold serial dilution method; outline: as §1
Klebsiella pneumoniae [21] = assay: Antibacterial activity against extended-spectrum beta-lactamase producing Klebsiella pneumoniae 14-18 after 18 to 24 hrs by two-fold serial dilution method; outline: as §1
Klebsiella pneumoniae [22] = assay: Antibacterial activity against Klebsiella pneumoniae 14-3 after 18 to 24 hrs by two-fold serial dilution method; outline: as §1
Escherichia coli [23] = assay: Antibacterial activity against Escherichia coli 14-1 after 18 to 24 hrs by two-fold serial dilution method; outline: as §1
Staphylococcus aureus [24] = assay: Antibacterial activity against Staphylococcus aureus CMCC 26003 after 18 to 24 hrs by two-fold serial dilution method; outline: as §1
Escherichia coli [25] = assay: Antibacterial activity against Escherichia coli 14-2 after 18 to 24 hrs by two-fold serial dilution method; outline: as §1
[26] = tested on: Staphylococcus epidermidis; assay: Antibacterial activity against methicillin-sensitive Staphylococcus epidermidis 14-2 after 18 to 24 hrs by two-fold serial dilution method; outline: as §1
Pseudomonas aeruginosa [27] = assay: Antibacterial activity against Pseudomonas aeruginosa ATCC 27853 after 18 to 24 hrs by two-fold serial dilution method; outline: as §1
Escherichia coli [28] = assay: Antibacterial activity against Escherichia coli ATCC 25922 after 18 to 24 hrs by two-fold serial dilution method; outline: as §1
Klebsiella pneumoniae [29] = assay: Antibacterial activity against Klebsiella pneumoniae 14-4 after 18 to 24 hrs by two-fold serial dilution method; outline: as §1
Klebsiella pneumoniae [30] = assay: Antibacterial activity against Klebsiella pneumoniae 14-2 after 18 to 24 hrs by two-fold serial dilution method; outline: as §1
Pseudomonas aeruginosa [31] = assay: Antibacterial activity against Pseudomonas aeruginosa 14-14 after 18 to 24 hrs by two-fold serial dilution method; outline: as §1
Staphylococcus aureus [32] = assay: Antibacterial activity against methicillin-sensitive Staphylococcus aureus 14-3 after 18 to 24 hrs by two-fold serial dilution method; outline: as §1
Pseudomonas aeruginosa [33] = assay: Antibacterial activity against Pseudomonas aeruginosa 14-9 after 18 to 24 hrs by two-fold serial dilution method; outline: as §1

| SMILES | MIC (Pseudomonas aeruginosa [1]) | MIC [2] | MIC (Klebsiella pneumoniae [3]) | MIC (Staphylococcus aureus [4]) | MIC (Enterococcus faecalis [5]) | MIC (Klebsiella pneumoniae [6]) | MIC (Staphylococcus aureus [7]) | MIC (Enterococcus faecium [8]) | MIC (Enterococcus faecalis [9]) | MIC (Escherichia coli [10]) | MIC (Enterococcus faecium [11]) | MIC [12] | MIC [13] | MIC (Staphylococcus aureus [14]) | MIC [15] | MIC (Escherichia coli [16]) | MIC (Staphylococcus aureus [17]) | MIC (Streptococcus pneumoniae) | MIC (Klebsiella pneumoniae [18]) | MIC (Pseudomonas aeruginosa [19]) | also measured |
| --- | --- | --- | --- | --- | --- | --- | --- | --- | --- | --- | --- | --- | --- | --- | --- | --- | --- | --- | --- | --- | --- |
| CO/N=C1/CN(c2nc3c(cc2F)c(=O)c(C(=O)O)cn3C2CC2)CC1(C)CNC1CC1 (stereo unspecified) | 64 µg/mL (≈ 144 µM) | 2 µg/mL (≈ 4.51 µM) | 64 µg/mL (≈ 144 µM) | 4 µg/mL (≈ 9.02 µM) | 16 µg/mL (≈ 36.1 µM) | 64 µg/mL (≈ 144 µM) | 4 µg/mL (≈ 9.02 µM) | 2 µg/mL (≈ 4.51 µM) | 0.5 µg/mL (≈ 1.13 µM) | 32 µg/mL (≈ 72.2 µM) | 4 µg/mL (≈ 9.02 µM) | 4 µg/mL (≈ 9.02 µM) | 4 µg/mL (≈ 9.02 µM) | 0.5 µg/mL (≈ 1.13 µM) | 2 µg/mL (≈ 4.51 µM) | > 128 µg/mL | 0.5 µg/mL (≈ 1.13 µM) | 0.25 µg/mL (≈ 0.564 µM) | 64 µg/mL (≈ 144 µM) | 64 µg/mL (≈ 144 µM) | MIC (Enterococcus faecium [20]): 4 µg/mL (≈ 9.02 µM); MIC (Klebsiella pneumoniae [21]): 64 µg/mL (≈ 144 µM); MIC (Klebsiella pneumoniae [22]): > 128 µg/mL; MIC (Escherichia coli [23]): > 128 µg/mL; MIC (Staphylococcus aureus [24]): < 0.008 µg/mL; MIC (Escherichia coli [25]): > 128 µg/mL; MIC [26]: 16 µg/mL (≈ 36.1 µM); MIC (Pseudomonas aeruginosa [27]): 32 µg/mL (≈ 72.2 µM); MIC (Escherichia coli [28]): 0.5 µg/mL (≈ 1.13 µM); MIC (Klebsiella pneumoniae [29]): > 128 µg/mL; MIC (Klebsiella pneumoniae [30]): 128 µg/mL (≈ 289 µM); MIC (Pseudomonas aeruginosa [31]): 64 µg/mL (≈ 144 µM); MIC (Staphylococcus aureus [32]): 0.25 µg/mL (≈ 0.564 µM); MIC (Pseudomonas aeruginosa [33]): 16 µg/mL (≈ 36.1 µM) |
| CO/N=C1/CN(c2c(F)cc3c(=O)c(C(=O)O)cn4c3c2OC[C@@H]4C)CC1CNC1CC1 (stereo partly specified) | 64 µg/mL (≈ 144 µM) | > 64 µg/mL | 4 µg/mL (≈ 9 µM) | > 64 µg/mL | > 64 µg/mL | 8 µg/mL (≈ 18 µM) | 64 µg/mL (≈ 144 µM) | > 128 µg/mL | 16 µg/mL (≈ 36 µM) | > 64 µg/mL | > 64 µg/mL | 64 µg/mL (≈ 144 µM) | > 64 µg/mL | 64 µg/mL (≈ 144 µM) | > 64 µg/mL | > 64 µg/mL | 16 µg/mL (≈ 36 µM) | 8 µg/mL (≈ 18 µM) | 32 µg/mL (≈ 72 µM) | > 64 µg/mL | MIC (Enterococcus faecium [20]): 64 µg/mL (≈ 144 µM); MIC (Klebsiella pneumoniae [21]): 4 µg/mL (≈ 9 µM); MIC (Klebsiella pneumoniae [22]): > 64 µg/mL; MIC (Escherichia coli [23]): > 64 µg/mL; MIC (Staphylococcus aureus [24]): 4 µg/mL (≈ 9 µM); MIC (Escherichia coli [25]): > 64 µg/mL; MIC [26]: > 64 µg/mL; MIC (Pseudomonas aeruginosa [27]): 64 µg/mL (≈ 144 µM); MIC (Escherichia coli [28]): 0.5 µg/mL (≈ 1.12 µM); MIC (Klebsiella pneumoniae [29]): > 64 µg/mL; MIC (Klebsiella pneumoniae [30]): 32 µg/mL (≈ 72 µM); MIC (Pseudomonas aeruginosa [31]): > 64 µg/mL; MIC (Staphylococcus aureus [32]): 16 µg/mL (≈ 36 µM); MIC (Pseudomonas aeruginosa [33]): 64 µg/mL (≈ 144 µM) |
| CC1(CNC2CC2)CN(c2nc3c(cc2F)c(=O)c(C(=O)O)cn3[C@@H]2C[C@@H]2F)C/C1=N/OCc1ccccc1 (stereo partly specified) | 64 µg/mL (≈ 119 µM) | 16 µg/mL (≈ 29.8 µM) | 64 µg/mL (≈ 119 µM) | 16 µg/mL (≈ 29.8 µM) | 64 µg/mL (≈ 119 µM) | > 64 µg/mL | 16 µg/mL (≈ 29.8 µM) | 32 µg/mL (≈ 59.5 µM) | 2 µg/mL (≈ 3.72 µM) | 32 µg/mL (≈ 59.5 µM) | 16 µg/mL (≈ 29.8 µM) | 16 µg/mL (≈ 29.8 µM) | 16 µg/mL (≈ 29.8 µM) | 8 µg/mL (≈ 14.9 µM) | 32 µg/mL (≈ 59.5 µM) | > 64 µg/mL | 8 µg/mL (≈ 14.9 µM) | 1 µg/mL (≈ 1.86 µM) | 64 µg/mL (≈ 119 µM) | 64 µg/mL (≈ 119 µM) | MIC (Enterococcus faecium [20]): 32 µg/mL (≈ 59.5 µM); MIC (Klebsiella pneumoniae [21]): 64 µg/mL (≈ 119 µM); MIC (Klebsiella pneumoniae [22]): 64 µg/mL (≈ 119 µM); MIC (Escherichia coli [23]): > 64 µg/mL; MIC (Staphylococcus aureus [24]): 0.125 µg/mL (≈ 0.233 µM); MIC (Escherichia coli [25]): > 64 µg/mL; MIC [26]: 64 µg/mL (≈ 119 µM); MIC (Pseudomonas aeruginosa [27]): 64 µg/mL (≈ 119 µM); MIC (Escherichia coli [28]): 4 µg/mL (≈ 7.44 µM); MIC (Klebsiella pneumoniae [29]): > 64 µg/mL; MIC (Klebsiella pneumoniae [30]): 64 µg/mL (≈ 119 µM); MIC (Pseudomonas aeruginosa [31]): 64 µg/mL (≈ 119 µM); MIC (Staphylococcus aureus [32]): 2 µg/mL (≈ 3.72 µM); MIC (Pseudomonas aeruginosa [33]): 32 µg/mL (≈ 59.5 µM) |
| CCO/N=C1/CN(c2nc3c(cc2F)c(=O)c(C(=O)O)cn3C2CC2)CC1CNC1CC1 (stereo unspecified) | 16 µg/mL (≈ 36.1 µM) | 16 µg/mL (≈ 36.1 µM) | 8 µg/mL (≈ 18 µM) | 128 µg/mL (≈ 289 µM) | 64 µg/mL (≈ 144 µM) | 8 µg/mL (≈ 18 µM) | 8 µg/mL (≈ 18 µM) | 8 µg/mL (≈ 18 µM) | 0.125 µg/mL (≈ 0.282 µM) | 8 µg/mL (≈ 18 µM) | 32 µg/mL (≈ 72.2 µM) | 32 µg/mL (≈ 72.2 µM) | 16 µg/mL (≈ 36.1 µM) | 8 µg/mL (≈ 18 µM) | 16 µg/mL (≈ 36.1 µM) | 128 µg/mL (≈ 289 µM) | 8 µg/mL (≈ 18 µM) | 2 µg/mL (≈ 4.51 µM) | 32 µg/mL (≈ 72.2 µM) | 32 µg/mL (≈ 72.2 µM) | MIC (Enterococcus faecium [20]): 16 µg/mL (≈ 36.1 µM); MIC (Klebsiella pneumoniae [21]): 8 µg/mL (≈ 18 µM); MIC (Klebsiella pneumoniae [22]): 128 µg/mL (≈ 289 µM); MIC (Escherichia coli [23]): 128 µg/mL (≈ 289 µM); MIC (Staphylococcus aureus [24]): < 0.008 µg/mL; MIC (Escherichia coli [25]): 128 µg/mL (≈ 289 µM); MIC [26]: 128 µg/mL (≈ 289 µM); MIC (Pseudomonas aeruginosa [27]): 8 µg/mL (≈ 18 µM); MIC (Escherichia coli [28]): 2 µg/mL (≈ 4.51 µM); MIC (Klebsiella pneumoniae [29]): 128 µg/mL (≈ 289 µM); MIC (Klebsiella pneumoniae [30]): 32 µg/mL (≈ 72.2 µM); MIC (Pseudomonas aeruginosa [31]): 32 µg/mL (≈ 72.2 µM); MIC (Staphylococcus aureus [32]): 8 µg/mL (≈ 18 µM); MIC (Pseudomonas aeruginosa [33]): 8 µg/mL (≈ 18 µM) |
